According to ChEMBL document CHEMBL2346643, “Semisynthetic studies identify mitochondria poisons from botanical dietary supplements--geranyloxycoumarins from Aegle marmelos” (Bioorg Med Chem, 2013):
Calls of active or inactive are those of the source. The calls are words filed in the database; no cut-off is given here.

How the values were obtained:
T47D [1] = experiment: Inhibition of mitochondrial ETC complex 1 in human T47D cells assessed as inhibition of oxygen consumption at 30 uM after 5 to 10 mins by Clarke-type electrode analysis; format: cell-based
Procedure, shortened: (§1)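 For acute exposure, intact T47D cells received compound at 3, 10 or 30 μM for 5–10 min. Oxygen consumption was then measured with a Clarke-type electrode, with rotenone at 1–100 nM as control. Results are % inhibition of the untreated rate, averaged over two independent experiments with deviation from the average.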

[2] = molecular target: Mitochondrial complex I (NADH dehydrogenase); experiment: Inhibition of mitochondrial ETC complex 1 in human T47D cells assessed as inhibition of 1% O2-induced HIF1 activation incubated for 30 mins prior to 1% O2-challenge measured after 16 hrs by luciferase reporter assay; format: cell-based
Procedure, shortened: (§2)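 pHRE-luc reporter transfected T47D cells were exposed for 16 h to hypoxia (1% O2) or to chemical hypoxia (10 μM 1,10-phenanthroline) in the presence of compound. The highest concentration tested was 30 μM. Luciferase signal was expressed as % inhibition of the induced control. IC50 and 95% CI came from one representative concentration-response experiment run in triplicate. Cycloheximide at 10 μM served as control.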

T47D [3] = experiment: Inhibition of mitochondrial ETC complex 1 in human T47D cells assessed as inhibition of oxygen consumption after 5 to 10 mins by Clarke-type electrode analysis; format: cell-based; procedure, shortened: as §1
T47D [4] = experiment: Antiproliferative activity against human T47D cells at 1 to 10 uM after 48 hrs by SRB assay; format: functional, cell-based
Procedure, shortened: (§3)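 T47D or MDA-MB-231 breast tumor cells were exposed to 1, 3, 10 and 30 μM for 48 h or 144 h (6 d). For the 6 d exposure, medium was replaced after 3 days with fresh medium containing compound. Stocks were 4 mM in 2-propanol, with final solvent below 0.75%. Viability was measured by sulforhodamine B and expressed as % inhibition of the untreated control: [1−(OD treated/OD control)]×100.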

[5] = molecular target: Mitochondrial complex I (NADH dehydrogenase); experiment: Inhibition of mitochondrial ETC complex 1 in human T47D cells assessed as inhibition of 1,10-phenanthroline-induced HIF1 activation incubated for 30 mins prior to 1,10-phenanthroline-challenge measured after 16 hrs by luciferase reporter assay; format: cell-based; procedure, shortened: as §2
MDA-MB-231 [6] = experiment: Antiproliferative activity against human MDA-MB-231 cells at 1 to 10 uM after 48 hrs by SRB assay; format: functional, cell-based; procedure, shortened: as §3
T47D [7] = experiment: Inhibition of mitochondrial ETC complex 2 in human digitonin-permeabalized T47D cells assessed as inhibition of succinate-initiated respiration at 10 uM after 2 hrs by Clarke-type electrode analysis; format: cell-based
Procedure, shortened: (§4)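 T47D cells were pretreated for 2 h with 10 μM compound (rotenone control 0.01 μM), then detached, washed and permeabilized with digitonin. Substrates and inhibitors were added in sequence while O2 uptake was followed by Clarke electrode. Respiration was started with malate/pyruvate (complex I) or succinate (complex II). Antimycin A then blocked complex III, and TMPD/ascorbate re-initiated respiration via complex IV. Rates were normalized to the untreated control.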

T47D [8] = experiment: Inhibition of mitochondrial ETC complex 4 in human digitonin-permeabalized T47D cells assessed as inhibition of ascorbate/TMPD-initiated respiration at 10 uM after 2 hrs by Clarke-type electrode analysis in presence of antimycin A; format: cell-based; procedure, shortened: as §4
T47D [9] = experiment: Inhibition of mitochondrial ETC complex 1 in human digitonin-permeabalized T47D cells assessed as inhibition of malate/pyruvate-initiated respiration at 10 uM after 2 hrs by Clarke-type electrode analysis; format: cell-based; procedure, shortened: as §4
T47D [10] = experiment: Inhibition of mitochondrial ETC complex 1 in human T47D cells assessed as inhibition of oxygen consumption at 10 uM after 10 mins by Clarke-type electrode analysis; format: cell-based; procedure, shortened: as §1
T47D [11] = experiment: Inhibition of mitochondrial ETC complex 1 in human T47D cells assessed as inhibition of oxygen consumption at 10 uM after 2 hrs by Clarke-type electrode analysis; format: cell-based
Procedure, shortened: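 T47D cells were pretreated with 10 μM compound, or 0.01 μM rotenone, for 2 h. Cells were then detached and washed, and the oxygen consumption rate was measured with a Clarke-type electrode. Results are % inhibition relative to untreated controls.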

T47D [12] = experiment: Inhibition of mitochondrial ETC complex 2 in human digitonin-permeabalized T47D cells assessed as inhibition of succinate-initiated respiration at 30 uM after 2 hrs by Clarke-type electrode analysis; format: cell-based
T47D [13] = experiment: Inhibition of mitochondrial ETC complex 4 in human digitonin-permeabalized T47D cells assessed as inhibition of ascorbate/TMPD-initiated respiration at 30 uM after 2 hrs by Clarke-type electrode analysis in presence of antimycin A; format: cell-based
T47D [14] = experiment: Inhibition of mitochondrial ETC complex 1 in human digitonin-permeabalized T47D cells assessed as inhibition of malate/pyruvate-initiated respiration at 30 uM after 2 hrs by Clarke-type electrode analysis in presence of succinate; format: cell-based
T47D [15] = experiment: Inhibition of mitochondrial ETC complex 1 in human digitonin-permeabalized T47D cells assessed as inhibition of malate/pyruvate-initiated respiration at 30 uM after 2 hrs by Clarke-type electrode analysis; format: cell-based
T47D [16] = experiment: Inhibition of mitochondrial ETC complex 1 in human T47D cells assessed as inhibition of oxygen consumption at 0.01 uM after 2 hrs by Clarke-type electrode analysis; format: cell-based
Procedure, shortened: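 T47D cells treated 2 h in culture dishes with compound (10 μM; rotenone 0.01 μM), then detached and washed. O2 consumption measured with a Clark-type electrode. Value is % inhibition versus untreated control.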

T47D [17] = experiment: Inhibition of mitochondrial ETC complex 1 in human digitonin-permeabalized T47D cells assessed as inhibition of malate/pyruvate-initiated respiration at 0.01 uM after 2 hrs by Clarke-type electrode analysis; format: cell-based
Procedure, shortened: (§5)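 After 2 h pretreatment (rotenone 0.01 μM; test agents 10 μM), cells were detached and permeabilised with digitonin. Additions made in sequence: malate/pyruvate (complex I) or succinate (complex II), antimycin A to block complex III, then TMPD/ascorbate (complex IV) to restart respiration. Clark-electrode O2 consumption slopes were normalised to untreated control.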

T47D [18] = experiment: Inhibition of mitochondrial ETC complex 1 in human T47D cells assessed as inhibition of oxygen consumption at 0.01 uM after 10 mins by Clarke-type electrode analysis; format: cell-based
Procedure, shortened: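 Intact T47D cells; O2 consumption read on a Clark-type electrode after acute (5–10 min) compound exposure. Value is % inhibition of O2 consumption rate versus untreated control. Rotenone reference tested at 1, 10 and 100 nM. Mean of two independent experiments.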

T47D [19] = experiment: Inhibition of mitochondrial ETC complex 4 in human digitonin-permeabalized T47D cells assessed as inhibition of ascorbate/TMPD-initiated respiration at 0.01 uM after 2 hrs by Clarke-type electrode analysis in presence of antimycin A; format: cell-based; procedure, shortened: as §5
T47D [20] = experiment: Inhibition of mitochondrial ETC complex 2 in human digitonin-permeabalized T47D cells assessed as inhibition of succinate-initiated respiration at 0.01 uM after 2 hrs by Clarke-type electrode analysis; format: cell-based; procedure, shortened: as §5
MDA-MB-231 [21] = experiment: Antiproliferative activity against human MDA-MB-231 cells at 10 uM after 48 hrs by SRB assay; format: functional, cell-based
Procedure, shortened: (§6)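 Cells exposed 48 h to compounds at 1, 3, 10 and 30 μM (pure compounds from 4 mM 2-propanol stocks, final solvent <0.75%). Viability read by sulforhodamine B staining. Value is % inhibition versus untreated control, [1-(OD treated/OD control)]×100. Cycloheximide 10 μM and rotenone 1 and 10 nM served as controls.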

T47D [22] = experiment: Antiproliferative activity against human T47D cells at 10 uM after 48 hrs by SRB assay; format: functional, cell-based; procedure, shortened: as §6
MDA-MB-231 [23] = experiment: Antiproliferative activity against human MDA-MB-231 cells at 1 to 30 uM after 144 hrs by SRB assay; format: functional, cell-based; procedure, shortened: as §3
T47D [24] = experiment: Antiproliferative activity against human T47D cells at 1 to 30 uM after 144 hrs by SRB assay; format: functional, cell-based; procedure, shortened: as §3
T47D [25] = experiment: Antiproliferative activity against human T47D cells at 30 uM after 48 hrs by SRB assay; format: functional, cell-based; procedure, shortened: as §3
MDA-MB-231 [26] = experiment: Antiproliferative activity against human MDA-MB-231 cells at 30 uM after 48 hrs by SRB assay; format: functional, cell-based; procedure, shortened: as §3

Row | SMILES | inhibition (T47D [1]) | IC50 [2] | inhibition (T47D [3]) | Activity (T47D [4]) | IC50 [5] | Activity (MDA-MB-231 [6]) | further results
1 | COC(C)(C)[C@H](O)CC/C(C)=C/COc1ccc2ccc(=O)oc2c1 | 30% | 19.3 µM | Dose-dependent effect | Active | > 30 µM | Active | 
2 | C=C(C)[C@H](O)CC/C(C)=C/COc1ccc2ccc(=O)oc2c1 | 30% | 10.4 µM | Dose-dependent effect | Active | 21.8 µM | Active | inhibition (T47D [7]): 16%; inhibition (T47D [8]): inactive; inhibition (T47D [9]): 16%; inhibition (T47D [10]): 27%; inhibition (T47D [11]): 31%
3 | C/C(=C\COc1ccc2ccc(=O)oc2c1)CC[C@@H](O)C(C)(C)Cl | 30% | 16.7 µM | Dose-dependent effect | Active | 11.1 µM | Active | inhibition (T47D [12]): inactive; inhibition (T47D [13]): inactive; inhibition (T47D [14]): inactive; inhibition (T47D [15]): Active
4 | COc1cc2ccc(=O)oc2cc1OC/C=C(\C)CCC=C(C)C | 30% | 17.5 µM | Dose-dependent effect | Active | 24.2 µM | Active | 
5 | C=C(C)[C@H]1Cc2c(ccc3c2O[C@@H]2COc4cc(OC)c(OC)cc4[C@@H]2C3=O)O1 |  |  |  |  |  |  | inhibition (T47D [16]): 68%; inhibition (T47D [17]): 75%; inhibition (T47D [18]): 21%; inhibition (T47D [19]): inactive; inhibition (T47D [20]): 18%
6 | C[C@@H]1C[C@@H]([C@H](O)CC2CC(=O)NC(=O)C2)C(=O)[C@@H](C)C1 |  |  |  |  |  |  | Activity (MDA-MB-231 [21]): Active; Activity (T47D [22]): Active
7 | COc1cc(C[C@H]2CO[C@H](c3ccc(O)c(OC)c3)[C@H]2COC(=O)CC(C)C)ccc1O [(+)-9'-ISOVALEROXYLARICIRESINOL] | inactive | 9.1 µM |  |  | 4.9 µM |  | 
8 | CC(C)=CCC/C(C)=C/COc1ccc2ccc(=O)oc2c1 [AURAPTENE] | 30% | 10.2 µM | Dose-dependent effect | Active | 18.8 µM | Active | inhibition (T47D [12]): inactive; inhibition (T47D [13]): inactive; inhibition (T47D [14]): inactive; inhibition (T47D [15]): Active
9 | CC(C)=CCOc1ccc(CCNC(=O)/C=C/c2ccccc2)cc1 [DEHYDROMARMELINE] | 70% | 15.1 µM |  |  | > 30 µM |  | inhibition (T47D [12]): inactive; inhibition (T47D [13]): inactive; inhibition (T47D [14]): inactive; inhibition (T47D [15]): Active
10 | CCCCC/C=C\C/C=C\CCCCCCCC(=O)O[C@H](CC/C(C)=C/COc1ccc2ccc(=O)oc2c1)C(C)(C)O [R-(+)-MARMIN-6'-LINOLEATE] | 25% | 0.92 µM |  | Active | 2.35 µM | Active | inhibition (T47D [7]): 41%; Activity (MDA-MB-231 [23]): Active; inhibition (T47D [8]): inactive; inhibition (T47D [9]): 68%; inhibition (T47D [10]): 6%; Activity (T47D [24]): Active; inhibition (T47D [11]): 62%
11 | CCCCCCCC(=O)O[C@H](CC/C(C)=C/COc1ccc2ccc(=O)oc2c1)C(C)(C)O [R-(+)-MARMIN-6'-OCTANOATE] | 30% | 3.08 µM | Dose-dependent effect | Active | 3.71 µM | Active | Activity (MDA-MB-231 [23]): Active; inhibition (T47D [8]): inactive; inhibition (T47D [10]): 28%; Activity (T47D [25]): Active; Activity (T47D [24]): Active; inhibition (T47D [11]): 39%; Activity (MDA-MB-231 [26]): Active
12 | CCCCCCCCCCCCCCCC(=O)O[C@H](CC/C(C)=C/COc1ccc2ccc(=O)oc2c1)C(C)(C)O [R-(+)-MARMIN-6'-PALMITATE] | 20% | > 30 µM |  | Active | > 30 µM | Active | 
13 | CCCCCCCCCCC(=O)O[C@H](CC/C(C)=C/COc1ccc2ccc(=O)oc2c1)C(C)(C)O [R-(+)-MARMIN-6'-UNDECANOATE] | 30% | 0.87 µM | Dose-dependent effect | Active | 3.67 µM | Active | Activity (MDA-MB-231 [23]): Active; Activity (T47D [25]): Active; Activity (T47D [24]): Active; Activity (MDA-MB-231 [26]): Active
14 | C/C(=C\COc1ccc2ccc(=O)oc2c1)CC[C@@H](O)C(C)(C)O [R-(+)-MARMIN] | 20% | > 30 µM |  | Active | > 30 µM | Active | 
